Legend:
Acetylcholinesterase [1] = target: T1, Acetylcholinesterase (Bos taurus, UniProt P23795); test: Inhibitory activity towards beef erythrocytes acetylcholinesterase
T1 sequence (P23795 whole entry): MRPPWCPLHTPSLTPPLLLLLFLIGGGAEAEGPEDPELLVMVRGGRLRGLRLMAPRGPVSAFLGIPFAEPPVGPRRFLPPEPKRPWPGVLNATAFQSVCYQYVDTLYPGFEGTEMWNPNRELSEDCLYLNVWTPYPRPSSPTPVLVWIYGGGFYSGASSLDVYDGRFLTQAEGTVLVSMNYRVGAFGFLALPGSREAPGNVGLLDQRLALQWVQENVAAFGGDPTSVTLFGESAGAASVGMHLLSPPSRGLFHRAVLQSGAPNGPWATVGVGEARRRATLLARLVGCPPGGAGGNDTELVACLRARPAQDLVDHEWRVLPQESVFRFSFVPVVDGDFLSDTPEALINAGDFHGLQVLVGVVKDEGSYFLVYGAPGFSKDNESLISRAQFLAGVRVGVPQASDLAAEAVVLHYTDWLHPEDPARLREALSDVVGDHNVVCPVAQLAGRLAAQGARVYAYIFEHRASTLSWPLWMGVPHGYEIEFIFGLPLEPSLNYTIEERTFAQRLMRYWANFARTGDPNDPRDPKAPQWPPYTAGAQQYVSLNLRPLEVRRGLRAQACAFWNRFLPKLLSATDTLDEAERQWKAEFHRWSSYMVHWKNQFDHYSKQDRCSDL

Cholinesterase [2] = target: Cholinesterase (Homo sapiens, UniProt P06276); test: Inhibitory activity towards human butyrylcholinesterase
Sequence of Cholinesterase (Homo sapiens, UniProt P06276) (P06276 whole entry): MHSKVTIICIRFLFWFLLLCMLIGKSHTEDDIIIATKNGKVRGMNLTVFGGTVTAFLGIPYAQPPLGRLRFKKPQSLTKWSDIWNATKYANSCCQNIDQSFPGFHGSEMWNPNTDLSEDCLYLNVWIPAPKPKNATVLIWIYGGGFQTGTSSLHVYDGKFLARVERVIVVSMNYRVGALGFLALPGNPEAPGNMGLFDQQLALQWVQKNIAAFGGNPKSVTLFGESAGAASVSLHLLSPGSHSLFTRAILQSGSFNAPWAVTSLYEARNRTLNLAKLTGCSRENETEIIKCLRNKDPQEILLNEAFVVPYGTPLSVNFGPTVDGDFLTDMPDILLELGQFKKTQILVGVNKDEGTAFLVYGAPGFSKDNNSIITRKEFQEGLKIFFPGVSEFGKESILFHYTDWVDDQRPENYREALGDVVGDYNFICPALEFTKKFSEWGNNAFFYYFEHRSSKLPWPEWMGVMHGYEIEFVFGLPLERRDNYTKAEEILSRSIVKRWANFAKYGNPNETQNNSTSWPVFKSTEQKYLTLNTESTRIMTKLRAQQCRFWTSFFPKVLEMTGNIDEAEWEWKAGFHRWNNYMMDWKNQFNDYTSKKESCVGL
How it was run: (§1)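 Modified Rappaport assay following acetylcholine chloride hydrolysis to acetic acid, with m-nitrophenol indicator in phosphate buffer at pH 7.8 and NaCl. The compound is added in DMSO, and the reaction is started with serum (human, mouse or calf). A420 is read at 25 °C at 0 and 5 min. Final inhibitor is 0.1, 0.5, 1, 5, 10, 30 and 50 µM. IC50 is interpolated from ΔE plots in the pseudolinear region.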

Acetylcholinesterase [3] = target: Acetylcholinesterase (Electrophorus electricus, UniProt O42275); test: Inhibitory activity towards Electrophorus electricus acetylcholinesterase
Sequence of Acetylcholinesterase (Electrophorus electricus, UniProt O42275) (O42275 whole entry): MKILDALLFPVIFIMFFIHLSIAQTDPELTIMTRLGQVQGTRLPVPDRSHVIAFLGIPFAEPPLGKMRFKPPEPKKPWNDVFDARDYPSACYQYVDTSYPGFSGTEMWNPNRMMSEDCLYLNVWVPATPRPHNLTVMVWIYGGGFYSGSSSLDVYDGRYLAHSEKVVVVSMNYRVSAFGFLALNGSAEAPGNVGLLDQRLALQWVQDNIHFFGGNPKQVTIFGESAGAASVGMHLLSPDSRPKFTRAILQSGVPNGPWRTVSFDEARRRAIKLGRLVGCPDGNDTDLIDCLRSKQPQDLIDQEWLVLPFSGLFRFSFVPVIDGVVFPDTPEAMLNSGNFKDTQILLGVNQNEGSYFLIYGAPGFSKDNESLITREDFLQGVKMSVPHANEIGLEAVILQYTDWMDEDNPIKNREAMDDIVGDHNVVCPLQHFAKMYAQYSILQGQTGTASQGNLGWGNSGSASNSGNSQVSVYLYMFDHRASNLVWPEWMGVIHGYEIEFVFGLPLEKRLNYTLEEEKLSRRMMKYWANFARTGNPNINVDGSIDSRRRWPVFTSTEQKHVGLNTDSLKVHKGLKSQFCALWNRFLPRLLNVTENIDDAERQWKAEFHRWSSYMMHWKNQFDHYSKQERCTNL

Acetylcholinesterase [4] = target: T1, Acetylcholinesterase; test: Inhibitory activity towards calf serum acetylcholinesterase; how it was run: as §1
Cholinesterase [5] = target: Cholinesterase (Mus musculus, UniProt Q03311); test: Inhibitory activity towards mouse butyrylcholinesterase; how it was run: as §1
Sequence of Cholinesterase (Mus musculus, UniProt Q03311) (Q03311 whole entry): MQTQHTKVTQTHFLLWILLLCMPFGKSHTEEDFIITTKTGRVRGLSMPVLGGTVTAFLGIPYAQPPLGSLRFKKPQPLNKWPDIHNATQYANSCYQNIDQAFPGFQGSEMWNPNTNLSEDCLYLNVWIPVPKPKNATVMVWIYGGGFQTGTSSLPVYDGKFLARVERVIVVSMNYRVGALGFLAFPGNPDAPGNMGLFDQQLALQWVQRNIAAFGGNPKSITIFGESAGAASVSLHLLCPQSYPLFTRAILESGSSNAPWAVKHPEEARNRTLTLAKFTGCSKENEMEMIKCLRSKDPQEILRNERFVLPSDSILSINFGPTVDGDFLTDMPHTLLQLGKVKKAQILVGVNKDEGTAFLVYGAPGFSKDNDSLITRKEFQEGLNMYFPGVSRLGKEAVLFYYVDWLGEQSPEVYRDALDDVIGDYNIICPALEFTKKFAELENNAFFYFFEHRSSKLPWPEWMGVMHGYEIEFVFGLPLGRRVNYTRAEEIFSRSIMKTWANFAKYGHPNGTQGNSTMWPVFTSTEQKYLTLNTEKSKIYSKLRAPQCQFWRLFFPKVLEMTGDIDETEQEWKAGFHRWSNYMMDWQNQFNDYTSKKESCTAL

L1210 = test: Antitumor activity tested in L1210 cells; format: functional, cell-based; settings: Mus musculus
CCRF-CEM = test: Anti-HIV-1 activity tested in human lymphocytic CEM cells; format: functional, cell-based

| Compound | IC50 (Acetylcholinesterase [1]) [µM] | IC50 (Cholinesterase [2]) [µM] | IC50 (Acetylcholinesterase [3]) [µM] | IC50 (Acetylcholinesterase [4]) [µM] | IC50 (Cholinesterase [5]) [µM] | EC50 (L1210) [µM] | EC50 (CCRF-CEM) [µM] | IC50 (L1210) [µM] |
| --- | --- | --- | --- | --- | --- | --- | --- | --- |
| Cc1cccc2c1OP(=O)(OC[C@@H]1C[C@H](F)[C@H](n3cnc4c(N)ncnc43)O1)OC2 (some centres not stated) | > 50 | 5 | > 50 | > 50 | > 50 |  |  |  |
| Cc1cccc2c1O[P@@](=O)(OC[C@H]1O[C@@H](n3cc(F)c(=O)[nH]c3=O)C[C@@H]1O)OC2 |  |  | > 50 |  |  | 0.04 |  |  |
| Cc1cn([C@H]2C=C[C@@H](CO[P@@]3(=O)OCc4cccc(C(C)(C)C)c4O3)O2)c(=O)[nH]c1=O |  | > 50 | > 50 |  |  |  | 0.13 |  |
| Cc1cccc2c1OP(=O)(OC[C@@H]1C[C@@H](F)[C@H](n3cnc4c(N)ncnc43)O1)OC2 (some centres not stated) |  | 1.1 | > 50 |  |  |  |  |  |
| O=C1NC(=O)N([C@H]2C[C@H](O)[C@@H](COP3(=O)OCc4cccc(-c5ccccc5)c4O3)O2)C[C@H]1/C=C/Br (some centres not stated) |  | > 50 | > 50 |  |  |  |  |  |
| Cc1cccc2c1O[P@@](=O)(OC[C@H](CO)OCn1cnc3c(O)nc(N)nc31)OC2 |  | 23 | > 50 |  |  |  |  |  |
| O=C1NC(=O)N([C@H]2C[C@H](O)[C@@H](CO[P@]3(=O)OCc4cccc(-c5ccccc5)c4O3)O2)CC1/C=C/Br (some centres not stated) |  | 3.7 | > 50 |  |  |  |  |  |
| COc1ccc2c(c1)CO[P@](=O)(OC[C@@H]1C=C[C@H](n3cc(C)c(=O)[nH]c3=O)O1)O2 |  | > 50 | > 50 |  |  |  | 0.043 |  |
| Cc1cccc2c1O[P@@](=O)(OC[C@@H]1C=C[C@H](n3cc(C)c(=O)[nH]c3=O)O1)OC2 | > 50 | > 50 | > 50 | > 50 | > 50 |  | 0.08 |  |
| Cc1ccc2c(c1)COP(=O)(OC[C@@H]1C=C[C@H](n3cc(C)c(=O)[nH]c3=O)O1)O2 (some centres not stated) |  | 4.6 | > 50 |  |  |  |  |  |
| Cc1cn(C2C=CC(COP3(=O)OCc4cc(CCC(=O)OCc5ccccc5)ccc4O3)O2)c(=O)[nH]c1=O (configuration not stated) |  | 22 | > 50 |  |  |  | 0.08 |  |
| Cc1cc(C)c2c(c1)COP(=O)(OCC1C=CC(n3cc(C)c(=O)[nH]c3=O)O1)O2 (configuration not stated) |  | 46 | > 50 |  |  |  |  |  |
| Cc1cccc2c1OP(=O)(OC[C@H]1O[C@@H](N3C=NC4C(=O)N=C(N)N=C43)C[C@@H]1O)OC2 (some centres not stated) |  | > 50 | > 50 |  |  |  |  |  |
| Cc1cccc2c1OP(=O)(OC[C@H]1O[C@@H](n3cc(C)c(=O)[nH]c3=O)C[C@@H]1O)OC2 (some centres not stated) |  | 36 | > 50 |  |  |  |  |  |
| Cc1cccc2c1OP(=O)(OC[C@H]1O[C@@H](n3cc(F)c(=O)[nH]c3=O)C[C@@H]1O)OC2 (some centres not stated) |  | > 50 | > 50 |  |  |  |  | 0.04 |
| Cc1cccc2c1OP(=O)(OCC1CCC(n3cc(C)c(=O)[nH]c3=O)O1)OC2 (configuration not stated) |  | 1 | > 50 |  |  |  | 4.3 |  |
| Cc1cn(C2C=CC(COP3(=O)OCc4cc(C(C)(C)C)cc(C(C)(C)C)c4O3)O2)c(=O)[nH]c1=O (configuration not stated) |  | > 50 | > 50 |  |  |  | 1.1 |  |
| Cc1cn(C2C=CC(COP3(=O)OCc4cccc(-c5ccccc5)c4O3)O2)c(=O)[nH]c1=O (configuration not stated) |  | 0.35 | > 50 |  |  |  | 0.13 |  |
| Cc1cn(C2C=CC(COP3(=O)OCc4cccc(CCC(=O)OCc5ccccc5)c4O3)O2)c(=O)[nH]c1=O (configuration not stated) |  | 2.8 | > 50 |  |  |  | 0.15 |  |
| Cc1cn(C2C=CC(COP3(=O)Oc4ccccc4C(C(Cl)(Cl)Cl)O3)O2)c(=O)[nH]c1=O (configuration not stated) |  | 27 | > 50 |  |  |  | 0.19 |  |
| CCCCC1OP(=O)(OCC2C=CC(n3cc(C)c(=O)[nH]c3=O)O2)Oc2cccc(Cl)c21 (configuration not stated) |  | 13 | > 50 |  |  |  | 0.19 |  |
| Cc1cccc2c1OP(=O)(OCC1C=CC(n3cnc4c(N)ncnc43)O1)OC2 (configuration not stated) | > 50 | 1.2 | > 50 | > 50 | 10.5 |  | 0.065 |  |
| Cc1cn(C2C=CC(COP3(=O)OCc4c(ccc5ccccc45)O3)O2)c(=O)[nH]c1=O (configuration not stated) |  | 3.9 | > 50 |  |  |  | 0.09 |  |
| Cc1cccc2c1OP(=O)(OCC1C=CC(n3cnc4c(O)nc(N)nc43)C1)OC2 (configuration not stated) |  | 2.5 | > 50 |  |  |  | 0.47 |  |
| Cc1cn(C2C=CC(COP3(=O)OCc4cc(C(C)(C)C)ccc4O3)O2)c(=O)[nH]c1=O (configuration not stated) |  | 5.6 | > 50 |  |  |  | 0.14 |  |
| Cc1cn([C@H]2C=C[C@@H](COP3(=O)OCc4cccc(C(C)(C)C)c4O3)O2)c(=O)[nH]c1=O (some centres not stated) |  | 4.2 | > 50 |  |  |  | 0.18 |  |

| Compound | IC50 (Acetylcholinesterase [1]) [µM] | IC50 (Cholinesterase [2]) [µM] | IC50 (Acetylcholinesterase [3]) [µM] | IC50 (Acetylcholinesterase [4]) [µM] | IC50 (Cholinesterase [5]) [µM] | EC50 (L1210) [µM] | EC50 (CCRF-CEM) [µM] | IC50 (L1210) [µM] |
| --- | --- | --- | --- | --- | --- | --- | --- | --- |
| Cc1cn([C@H]2C=C[C@@H](COP3(=O)OCc4ccccc4O3)O2)c(=O)[nH]c1=O (some centres not stated) |  | 0.77 | > 50 |  |  |  |  |  |
| Cc1cccc2c1OP(=O)(OC[C@@H]1C=C[C@H](n3cc(C)c(=O)[nH]c3=O)O1)OC2 (some centres not stated) |  | 1.2 | > 50 |  |  |  |  |  |
| Cc1cccc2c1OP(=O)(OCC1CCC(n3cnc4c(N)ncnc43)O1)OC2 (configuration not stated) | > 50 | 0.91 | > 50 | > 50 | 2.35 |  | 0.047 |  |
| CCC(C)c1ccc2c(c1)COP(=O)(OCC1C=CC(n3cc(C)c(=O)[nH]c3=O)O1)O2 (configuration not stated) |  | 3.3 | > 50 |  |  |  | 1.9 |  |
| CCOC(=O)CC1OP(=O)(OCC2C=CC(n3cc(C)c(=O)[nH]c3=O)O2)Oc2cccc(Cl)c21 (configuration not stated) |  | > 50 | > 50 |  |  |  | 0.14 |  |
| Cc1cn(C2C=CC(COP3(=O)Oc4ccccc4C(CCl)O3)O2)c(=O)[nH]c1=O (configuration not stated) |  | 3.9 | > 50 |  |  |  | 0.19 |  |
| Cc1cn(C2C=CC(COP3(=O)Oc4cccc(Cl)c4C(C)O3)O2)c(=O)[nH]c1=O (configuration not stated) |  | 1.8 | > 50 |  |  |  | 0.19 |  |
| Cc1cccc2c1OP(=O)(OCC1OC(n3cc(C)c(=O)[nH]c3=O)CC1=O)OC2 (configuration not stated) |  | > 50 | > 50 |  |  |  |  |  |
| Cc1cn(C2C=CC(COP3(=O)OCc4c(Cl)cccc4O3)O2)c(=O)[nH]c1=O (configuration not stated) |  | 0.57 | > 50 |  |  |  | 0.09 |  |
| COC(=O)CCc1ccc2c(c1)COP(=O)(OCC1C=CC(n3cc(C)c(=O)[nH]c3=O)O1)O2 (configuration not stated) |  | 8.8 | > 50 |  |  |  | 0.24 |  |
| Cc1cn(C2C=CC(COP3(=O)OCc4ccc5ccccc5c4O3)O2)c(=O)[nH]c1=O (configuration not stated) |  | 0.25 | > 50 |  |  |  | 0.14 |  |
| COC(=O)CCc1cccc2c1OP(=O)(OCC1C=CC(n3cc(C)c(=O)[nH]c3=O)O1)OC2 (configuration not stated) |  | 2.7 | > 50 |  |  |  | 0.16 |  |
| Cc1cn(C2C=CC(COP3(=O)OCc4cc5ccccc5cc4O3)O2)c(=O)[nH]c1=O (configuration not stated) |  | 0.41 | > 50 |  |  |  | 0.41 |  |
| Cc1cccc2c1OP(=O)(OCC1CC(O)C(n3cnc4c(N)ncnc43)O1)OC2 (configuration not stated) |  | 28 | > 50 |  |  |  |  |  |
| Cc1cn(C2C=CC(COP3(=O)OCc4cc(CCC(=O)OC(C)(C)C)ccc4O3)O2)c(=O)[nH]c1=O (configuration not stated) |  | 4.4 | > 50 |  |  |  | 0.18 |  |
| CCC(C)c1cccc2c1OP(=O)(OCC1C=CC(n3cc(C)c(=O)[nH]c3=O)O1)OC2 (configuration not stated) |  | 2 | > 50 |  |  |  | 0.08 |  |
| Cc1cn(C2C=CC(COP3(=O)OCc4cc(CCC(=O)O)ccc4O3)O2)c(=O)[nH]c1=O (configuration not stated) |  | > 50 | > 50 |  |  |  | 0.14 |  |
| Cc1cccc2c1OP(=O)(OCC1OC(n3cc(C)c(=O)[nH]c3=O)CC1N=[N+]=[N-])OC2 (configuration not stated) | > 50 | 40 | > 50 | > 50 | > 50 |  | 0.006 |  |
| Cc1cn(C2C=CC(COP3(=O)OCc4cccc(CCC(=O)O)c4O3)O2)c(=O)[nH]c1=O (configuration not stated) |  | > 50 | > 50 |  |  |  | 0.19 |  |
| Cc1cn(C2C=CC(COP3(=O)OCc4cc(-c5ccccc5)ccc4O3)O2)c(=O)[nH]c1=O (configuration not stated) |  | 4.4 | > 50 |  |  |  | 0.4 |  |
| Cc1cn(C2C=CC(COP3(=O)Oc4ccccc4C(C(Cl)Cl)O3)O2)c(=O)[nH]c1=O (configuration not stated) |  | 26 | > 50 |  |  |  | 0.16 |  |
| Cc1cn(C2C=C[C@@H](CO[P@]3(=O)OCc4cccc(C(C)(C)C)c4O3)O2)c(=O)[nH]c1=O (single isomer, unassigned) |  | 2.6 | > 50 |  |  |  | 0.6 |  |
| Cc1cccc2c1O[P@](=O)(OC[C@@H]1C=CC(n3cc(C)c(=O)[nH]c3=O)O1)OC2 (single isomer, unassigned) | > 50 | 0.24 | > 50 | > 50 | ≥ 5 |  | 0.42 |  |
| COc1ccc2c(c1)CO[P@@](=O)(OC[C@@H]1C=CC(n3cc(C)c(=O)[nH]c3=O)O1)O2 (single isomer, unassigned) |  | 1.8 | > 50 |  |  |  | 0.5 |  |
| Cc1cccc2c1OP(=O)(OC[C@H]1C=CC(n3cnc4c(NC5CC5)nc(N)nc43)C1)OC2 (single isomer, unassigned) |  | 1.3 | > 50 |  |  |  | 0.7 |  |
